Published values collected from several papers.
Target: Mitogen-activated protein kinase kinase kinase kinase 1 (MAP4K1, Homo sapiens, UniProt Q92918)

| Compound | effect on | mode | technique | tested at | quantity | result |
| --- | --- | --- | --- | --- | --- | --- |
| C=CC(=O)N1CCC[C@@H](n2nc(-c3ccc(Oc4ccccc4)cc3)c3c(N)ncnc32)C1 | enzyme activity | inhibitor | – | 1 µM | inhibition | 10% |
| CC(C)S(=O)(=O)c1ccc2nccc(Nc3ccc4sc(C5CCCC5)nc4c3)c2c1 | enzyme activity | inhibitor | – | 1 µM | activity vs control | 102% |
| CN1CCN(C(=O)c2ccc(NC(=O)Nc3ccc(N(C)c4ccnc(Nc5ccc(CS(C)(=O)=O)cc5)n4)cc3)cc2)CC1 | binding | – | competition with immobilised ligand | 1 µM | remaining binding | 2.6% |
| C#Cc1cc(-c2cc(Nc3nc(N[C@@H](C)c4ccc(F)cn4)ncc3Cl)n[nH]2)ccc1C=O | enzyme activity | inhibitor | – | 0.2 µM | inhibition | 47.8% |
| COc1ccc2oc(-c3ccc4nc(N)oc4c3)c/c(=N\c3ccccc3NC(=O)CCN)c2c1 | binding | – | – | 1 µM | remaining binding | 109% |
| CCCCC(=O)Nc1ccc(-c2ccc3ncn(CCC)c(=O)c3c2)cn1 | binding | – | competition with immobilised ligand | 0.5 µM | remaining binding | 100% |
| CO[C@@H]1[C@H](N(C)C(=O)c2ccccc2)C[C@H]2O[C@]1(C)n1c3ccccc3c3c4c(c5c6ccccc6n2c5c31)C(=O)NC4 | enzyme activity | inhibitor | – | 1 µM | inhibition | 80% |
| C[C@H]1CC[C@H](n2c3cnccc3c3cnc(Nc4ccc5c(n4)CCN(C(=O)CO)C5)nc32)CC1 | binding | – | competition with immobilised ligand | 1 µM | remaining binding | 66% |
